Test results published in PMC3778312 (British Journal of Cancer, 2013).

Key:
[1] = system: advanced solid tumors; details: ref Hong et al, 2012, cited from earlier work
[2] = system: PI-3Kβ; details: read-out: IC50 against PI-3Kβ; ref Wipf et al, 2004; cited from earlier work
[3] = system: Patient-derived SCCHN xenografts; details: PX-866 and docetaxel compared with either agent alone; ref Bowles et al, 2011; cited from earlier work
[4] = system: PI3Kα; details: read-out: IC50 against PI3Kα; ref Wipf et al, 2004; cited from earlier work
[5] = system: A-549 NSCLC xenografts; details: single agent; ref Ihle et al, 2005; Koul et al, 2010; cited from earlier work
[6] = system: U87 glioma xenografts; details: single agent; ref Ihle et al, 2005; Koul et al, 2010; cited from earlier work
[7] = system: HT29 colon cancer xenografts; details: single agent; ref Ihle et al, 2005; Koul et al, 2010; cited from earlier work
[8] = system: OvCar-3 ovarian cancer xenografts; details: single agent; ref Ihle et al, 2005; Koul et al, 2010; cited from earlier work
[9] = system: incurable solid tumours; experiment: Phase 1 antitumour activity of PX-866 with docetaxel; type: in vivo, human
Outline: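 Test compound given orally at 4, 6 or 8 mg daily (fasting) with docetaxel 75 mg m−2 IV every 21 days. In cycle 1, docetaxel was given on day 1 and the test compound started on day 8. Response was assessed about every 6 weeks by RECIST 1.1, with PSA per PCWG allowed in mCRPC. PFS ran from consent to progression or death. Archival tumour was genotyped for PIK3CA/KRAS by shifted termination assay.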

[10] = Phase 1 safety monitoring of PX-866 with docetaxel; type: in vivo, human
Outline: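 Open-label dose escalation in cohorts of 6–9 patients at 4, 6 or 8 mg oral daily test compound plus docetaxel 75 mg m−2 IV every 21 days, with dexamethasone premedication. All patients receiving ≥1 dose had vital signs, labs and exams; AEs were graded by NCI CTCAE v4.02. DLTs included related grade ≥3 events, febrile grade 3/4 neutropenia, platelets <25 000 per μl and ANC <500 per μl for >7 days.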

C=CCN(/C=C1/C(=O)O[C@H](COC)[C@@]2(C)C1=C(O)C(=O)C1=C2[C@H](OC(C)=O)C[C@]2(C)C(=O)CC[C@@H]12)CC=C [PX-866]
single-agent MTD ([1]; previously determined, daily): 8 mg | time PX-866 may be given safely [1]: over 1 year | best response per RECIST 1.1: stable disease, share of evaluable patients ([1]; single-agent PX-866, week 6): over 50% | recommended phase 2 dose (RP2D), single agent ([1]; single-agent PX-866): 8 mg daily | IC50 [2]: 88 ± 27 nM | tumour suppression [3]: enhanced tumour suppression | IC50 [4]: 39 ± 21 nM | tumour growth [5]: delays tumour growth | tumour growth [6]: delays tumour growth | tumour growth [7]: delays tumour growth | tumour growth [8]: delays tumour growth | evaluable patients remaining on study in excess of 180 days ([9]; 11 out of 35): 31% | best response: partial response (PR) ([9]; 35 evaluable patients (2 patients)): 6% | best response: disease progression (PD) ([9]; 35 evaluable patients (11 patients)): 31% | median PFS, PIK3CA-MUT/KRAS-WT ([9]; N=6, range: 49–334, P=0.23 vs WT/WT): 175 days | median PFS, mutational status unknown ([9]; N=12, range: 1–569): 77.5 days | median PFS, PIK3CA-WT/KRAS-WT ([9]; N=20, range: 1–342): 49 days | PR+SD rate ([9]; evaluable patients): 69% | overall median progression-free survival (PFS) ([9]; range: 1–569): 73.5 days | patients with tumour shrinkage of ⩾15% ([9]; ten patients): 29% | patients requiring PX-866 dose reductions ([10]; 4 out of 43, all in the 8 mg cohort, vomiting and/or diarrhoea): 9% | Treatment-emergent AE: Alopecia ([10]; PX-866 4 mg + docetaxel, N=10): 2 (20) N (%) | Treatment-emergent AE: Anaemia ([10]; PX-866 4 mg + docetaxel, N=10): 2 (20) N (%) | Treatment-emergent AE: Arthralgia ([10]; PX-866 4 mg + docetaxel, N=10): 0 (0) N (%) | Treatment-emergent AE: Asthenia ([10]; PX-866 4 mg + docetaxel, N=10): 1 (10) N (%) | Treatment-emergent AE: Bone pain ([10]; PX-866 4 mg + docetaxel, N=10): 0 (0) N (%) | Treatment-emergent AE: Cough ([10]; PX-866 4 mg + docetaxel, N=10): 2 (20) N (%) | Treatment-emergent AE: Decreased appetite ([10]; PX-866 4 mg + docetaxel, N=10): 1 (10) N (%) | Treatment-emergent AE: Dehydration ([10]; PX-866 4 mg + docetaxel, N=10): 3 (30) N (%) | Treatment-emergent AE: Diarrhoea ([10]; PX-866 4 mg + docetaxel, N=10): 7 (70) N (%) | Treatment-emergent AE: Dizziness ([10]; PX-866 4 mg + docetaxel, N=10): 1 (10) N (%) | Treatment-emergent AE: Dysgeusia ([10]; PX-866 4 mg + docetaxel, N=10): 2 (20) N (%) | Treatment-emergent AE: Epistaxis ([10]; PX-866 4 mg + docetaxel, N=10): 1 (10) N (%) | Treatment-emergent AE: Fatigue ([10]; PX-866 4 mg + docetaxel, N=10): 6 (60) N (%) | Treatment-emergent AE: Hypokalemia ([10]; PX-866 4 mg + docetaxel, N=10): 2 (20) N (%) | Treatment-emergent AE: Nausea ([10]; PX-866 4 mg + docetaxel, N=10): 5 (50) N (%) | Treatment-emergent AE: Neutropenia ([10]; PX-866 4 mg + docetaxel, N=10): 6 (60) N (%) | Treatment-emergent AE: Oedema peripheral ([10]; PX-866 4 mg + docetaxel, N=10): 4 (40) N (%) | Treatment-emergent AE: Oropharyngeal pain ([10]; PX-866 4 mg + docetaxel, N=10): 1 (10) N (%) | Treatment-emergent AE: Pyrexia ([10]; PX-866 4 mg + docetaxel, N=10): 1 (10) N (%) | Treatment-emergent AE: Stomatitis ([10]; PX-866 4 mg + docetaxel, N=10): 1 (10) N (%) | Treatment-emergent AE: Vomiting ([10]; PX-866 4 mg + docetaxel, N=10): 3 (30) N (%) | Treatment-emergent AEs, frequency by severity: Grade 1 ([10]; PX-866 4 mg + docetaxel, N=10): 32 (56) N (%) | Treatment-emergent AEs, frequency by severity: Grade 2 ([10]; PX-866 4 mg + docetaxel, N=10): 10 (18) N (%) | Treatment-emergent AEs, frequency by severity: Grade 3 ([10]; PX-866 4 mg + docetaxel, N=10): 8 (14) N (%) | Treatment-emergent AEs, frequency by severity: Grade 4 ([10]; PX-866 4 mg + docetaxel, N=10): 7 (12) N (%) | Treatment-emergent AEs, frequency by severity: Grade 5 ([10]; PX-866 4 mg + docetaxel, N=10): 0 (0) N (%) | Treatment-emergent AE: Alopecia ([10]; PX-866 6 mg + docetaxel, N=10): 6 (60) N (%) | Treatment-emergent AE: Anaemia ([10]; PX-866 6 mg + docetaxel, N=10): 2 (20) N (%) | Treatment-emergent AE: Arthralgia ([10]; PX-866 6 mg + docetaxel, N=10): 2 (20) N (%) | Treatment-emergent AE: Asthenia ([10]; PX-866 6 mg + docetaxel, N=10): 4 (40) N (%) | Treatment-emergent AE: Bone pain ([10]; PX-866 6 mg + docetaxel, N=10): 4 (40) N (%) | Treatment-emergent AE: Constipation ([10]; PX-866 6 mg + docetaxel, N=10): 3 (30) N (%) | Treatment-emergent AE: Cough ([10]; PX-866 6 mg + docetaxel, N=10): 5 (50) N (%) | Treatment-emergent AE: Decreased appetite ([10]; PX-866 6 mg + docetaxel, N=10): 4 (40) N (%) | Treatment-emergent AE: Dehydration ([10]; PX-866 6 mg + docetaxel, N=10): 1 (10) N (%) | Treatment-emergent AE: Diarrhoea ([10]; PX-866 6 mg + docetaxel, N=10): 8 (80) N (%) | Treatment-emergent AE: Dizziness ([10]; PX-866 6 mg + docetaxel, N=10): 2 (20) N (%) | Treatment-emergent AE: Dysgeusia ([10]; PX-866 6 mg + docetaxel, N=10): 3 (30) N (%) | Treatment-emergent AE: Epistaxis ([10]; PX-866 6 mg + docetaxel, N=10): 2 (20) N (%) | Treatment-emergent AE: Fatigue ([10]; PX-866 6 mg + docetaxel, N=10): 7 (70) N (%) | Treatment-emergent AE: Hypokalemia ([10]; PX-866 6 mg + docetaxel, N=10): 1 (10) N (%) | Treatment-emergent AE: Nausea ([10]; PX-866 6 mg + docetaxel, N=10): 4 (40) N (%) | Treatment-emergent AE: Neutropenia ([10]; PX-866 6 mg + docetaxel, N=10): 5 (50) N (%) | Treatment-emergent AE: Oedema peripheral ([10]; PX-866 6 mg + docetaxel, N=10): 6 (60) N (%) | Treatment-emergent AE: Oropharyngeal pain ([10]; PX-866 6 mg + docetaxel, N=10): 1 (10) N (%) | Treatment-emergent AE: Pyrexia ([10]; PX-866 6 mg + docetaxel, N=10): 4 (40) N (%) | Treatment-emergent AE: Stomatitis ([10]; PX-866 6 mg + docetaxel, N=10): 4 (40) N (%) | Treatment-emergent AE: Vomiting ([10]; PX-866 6 mg + docetaxel, N=10): 5 (50) N (%) | Treatment-emergent AEs, frequency by severity: Grade 1 ([10]; PX-866 6 mg + docetaxel, N=10): 36 (49) N (%)
